Screening results as filed in PubChem BioAssay.
MC4R antag cAMP: blocks human MC4R cAMP signaling. P32245. MC4R-expressing cells, MTII-stimulated cAMP, LANCE TR-FRET. inhibition, % at 6.5 µM. hit rate 0.48% among 360,000;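 active means inhibition above its plate's cutoff, the mean of tested wells on that plate plus 3 SD, cut at about 29% in these data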;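 further: 0% = Melanotan II alone and 100% = Melanotan II plus saturating MCL0020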
Target sequence (P32245 whole entry, looked up): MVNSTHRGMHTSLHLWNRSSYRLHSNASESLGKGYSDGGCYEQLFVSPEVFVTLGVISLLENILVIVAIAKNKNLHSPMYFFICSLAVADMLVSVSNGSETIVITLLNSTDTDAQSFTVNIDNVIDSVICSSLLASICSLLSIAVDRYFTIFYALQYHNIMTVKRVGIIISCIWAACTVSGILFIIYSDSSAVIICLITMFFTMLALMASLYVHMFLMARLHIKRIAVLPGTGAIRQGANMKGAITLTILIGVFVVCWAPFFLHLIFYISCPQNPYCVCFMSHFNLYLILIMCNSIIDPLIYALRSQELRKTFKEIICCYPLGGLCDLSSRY
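System – human MC4R-expressing U2OS cells · Also added – Melanotan II · Dosing – one concentration, 6.5 µM nominal · Timing – 30-min compound, 1-h challenge, 1-h detection, room temperature · Measured by – Eu-cAMP/anti-cAMP TR-FRET, emission 671 nm · Replicates – singlicate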
MsrA inh: inhibits bovine methionine sulfoxide reductase A. AID 651718. purified bovine MsrA, absorbance read-out. hit rate 0.75% among 360,000. inhibition, % at 15.5 µM; in the data active means inhibition above about 4.5%;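 further: 0% = vehicle wells with enzyme and 100% = reference inhibitor wells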
bovine MsrA act: bovine methionine sulfoxide reductase A activation. activation, % at 10.6 µM. purified bovine MsrA, absorbance read-out. hit rate 0.3% among 360,000; in the data active means activation above about 7.5%;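 further: 0% = vehicle and 100% = reference activator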
MC4R ag barr: activates human MC4R beta-arrestin recruitment | U2OS MC4R beta-arrestin complementation, luminescence; percent of melanotan II response, DMSO zero | activation, % at 8.9 µM | hit rate 0.98% among 360,000 | AID 540308;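 active means activation above a per-plate cutoff, the mean activation of sample wells on that plate plus 3 SD, cut at about 8% in these data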
MC4R barr ag: human MC4R beta-arrestin agonism confirmation; shares compounds with MC4R ag barr; U2OS MC4R beta-arrestin recruitment, luminescence; scaled DMSO 0%, Melanotan II 100%; activation, % at 8.9 µM; hit rate 31% among 2,400;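 active means mean activation across replicates above the hit cutoff set in the earlier primary screen, cut at about 8% in these data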
MOR-DOR barr ag: counter-screen for MC4R agonists: agonists of mu-delta opioid heterodimer; shares compounds with MC4R ag barr; U2OS PathHunter beta-arrestin, beta-gal luminescence; percent of deltorphin B response, DMSO zero; activation, % at 9.2 µM; hit rate 5.8% among 2,400; AID 602194;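 active means mean activation across replicates exceeds the hit threshold derived in the earlier primary screen, cut at about 18% in these data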;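 further: 100% = deltorphin B at 0.9 µM final and 0% = DMSO alone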
Active calls of the source: *; / = no result given. Rows were chosen to be rich in hits. Some 2.3% of all compounds tested hit in one or more screens of this group.

SMILES | MC4R antag cAMP | MsrA inh | bovine MsrA act | MC4R ag barr | MC4R barr ag | MOR-DOR barr ag
O=C(/C=C/c1ccccc1)c1ccccc1 | 8.6 | -0.1 | -4.5 | 0.4 | / | /
O=C1COc2ccc(S(=O)(=O)N3CCN(c4cccc(C(F)(F)F)c4)CC3)cc2N1 | 10.3 | -0.8 | -1.9 | 11.0* | 2.8 | 7.2
C1CCC(C(CC2CCCCN2)C2CCCCC2)CC1 (stereo not drawn) | 13.7 | -2.3 | -0.7 | 10.7* | 11.5* | 13.1
CC(/C=C1\SC(=S)N(NC(=O)c2cccc(O)c2)C1=O)=C\c1ccccc1 | 9.8 | 0.4 | -2.1 | 9.8* | 1.9 | 5.3
CCOC(=O)C[C@H]1c2cc(F)ccc2S(=O)(=O)N1C(C)(C)C | -2.8 | -0.6 | -4.0 | 0.1 | / | /
Nc1ccc2c(c1)C(=O)c1ccccc1-2 | -13.4 | -0.1 | -3.1 | 0.0 | / | /
N=C1C(c2nc(-c3ccc(F)cc3)cs2)=C(O)CN1Cc1ccc(Cl)cc1 | 10.8 | 0.6 | -1.4 | 13.8* | 4.6 | 6.9
NC(Cc1ccc(C(F)(F)F)cc1)c1csc(Nc2nccc(C(F)(F)F)n2)n1 (stereo not drawn) | 4.4 | -1.2 | -2.5 | 14.8* | 17.2* | 7.4
Fc1ccc(CSc2ccc(-c3ccc4c(c3)OCO4)nn2)cc1 | 9.6 | -1.8 | -2.9 | 10.9* | 1.8 | 7.9
O=C(Nc1cccc(-c2nc3cccnc3s2)c1)C1c2ccccc2Oc2ccccc21 | 2.5 | 0.7 | -2.3 | 10.5* | 3.2 | 8.4
CN(C)C(=O)c1c(NC(=O)c2ccco2)sc2c1CCCCC2 | -1.0 | 1.5 | 1.6 | -2.0 | / | /
Cc1ccc2nc(SCC(=O)Nc3ccc(C(N)=O)cc3)[nH]c2c1 | 4.1 | 0.9 | -1.3 | 3.8 | / | /
Cc1ccc(NC(=O)CN(C)C(=O)c2sc3cc(Cl)ccc3c2Cl)cc1 | 0.9 | 0.3 | -4.9 | 10.1* | 2.3 | 5.5
COc1ccc(N2CC(O)=C(c3nc(-c4ccc(F)cc4)cs3)C2=N)cc1Cl | 9.8 | -1.7 | -0.1 | 11.1* | 12.7* | 3.2
O=C(CCc1ccccc1)NC(NC(=S)Nc1ccc(Br)cc1)C(Cl)(Cl)Cl (stereo not drawn) | 21.4 | 0.0 | -3.4 | 13.5* | 4.8 | 6.0
O=C(CCl)Nc1cccc(Oc2cnccn2)c1 | -8.0 | 2.6 | 0.6 | 1.0 | / | /
CCOC(=O)c1c(-c2ccc(N(C)C)cc2)oc2c1C(OC)CC2 (stereo not drawn) | / | 0.8 | -1.1 | / | / | /
COc1cc(OC)c(OC)cc1CN1CCCC(C(=O)N2CCCCC2)C1 (stereo not drawn) | 3.5 | -0.5 | -10.4 | 0.7 | / | /
CC(C)c1ccc(/C=N/NC(=O)CN(c2cccc(Cl)c2Cl)S(C)(=O)=O)cc1 | -0.4 | -0.9 | -6.8 | 22.1* | 6.0 | 7.7
Cc1cc(C)n2[nH]c(=O)c(N=Nc3ccccc3)c2n1 | -26.8 | 1.5 | -4.5 | -2.1 | / | /
CCC(=O)Nc1sc(C(=O)Nc2ccccc2F)c(C)c1C(=O)OC | 14.0 | -1.4 | -2.4 | 2.7 | / | /
CN(C)S(=O)(=O)c1cccc(NC(=O)CCc2c[nH]c3ccccc23)c1 | 18.2 | 0.4 | -2.4 | 3.4 | / | /
CCOC(=O)c1sc2ccccc2c1OC(=O)c1ccc(C)cc1 | 5.3 | / | -3.4 | 14.0* | 7.2 | 8.4
O=C(Nc1cc(N2CCOCC2)ncn1)Nc1cccc2ccccc12 | 11.8 | -0.1 | -7.5 | 21.6* | 7.3 | 5.0
CC(C)N1C(=O)c2ccccc2C1C(=O)NC1CCCCCC1 (stereo not drawn) | -2.6 | -0.4 | -10.9 | -1.0 | / | /
SMILES | MC4R antag cAMP | MsrA inh | bovine MsrA act | MC4R ag barr | MC4R barr ag | MOR-DOR barr ag
CN(C)CCN(C(=O)/C=C/c1cccs1)c1nc2c(F)cc(F)cc2s1 | 8.2 | 2.0 | -1.6 | 20.9* | 4.6 | 13.5
Cc1ccc(C(C)C)c(OCCNC(=O)c2ccccc2O)c1 | 3.5 | -1.5 | -0.1 | 12.7* | 3.4 | 11.3
CN(C)CCCN(C(=O)CCc1ccccc1)c1nc2ccc(Cl)cc2s1 | -4.2 | -1.2 | -1.5 | 10.6* | 31.1* | 16.4
C=C(C)COc1ccc(-c2[nH]ncc2Oc2ccc(OC)cc2)c(O)c1 | 0.6 | -0.9 | -1.9 | 0.8 | / | /
COc1cc(NC(=O)c2cccs2)c(OC)cc1NC(=O)CCC(=O)Nc1ccc(C)cc1 | 12.3 | -1.1 | -1.9 | 12.8* | 2.8 | 0.7
N#Cc1c(-c2ccco2)cc(C2CC2)nc1SCC(=O)c1ccccc1 | 0.8 | 0.5 | -2.9 | 18.4* | 8.2 | 4.4
Cc1cc(C)nc(SCc2nnc(SCC(=O)Nc3ccc(Cl)c(C(F)(F)F)c3)o2)n1 | 10.3 | 0.4 | -1.3 | 10.7* | 6.9 | 9.2
CCOc1ccc(S(=O)(=O)NCCC(=O)NC2=NCCS2)cc1 | 0.5 | 0.2 | -3.1 | -0.5 | / | /
Cc1nc2c(sc(=S)n2Cc2ccco2)c(=O)n1CC(=O)Nc1ccccc1Cl | -5.6 | -0.4 | -0.5 | -0.5 | / | /
C=CCC[C@H](Cc1ccc(F)cc1)C(=O)OC[C@H](Cc1c[nH]c2ccccc12)NC(=O)[C@H](CC=C)CC(=O)N[C@H](CO)Cc1ccccc1 | 18.7 | 0.6 | 0.7 | 10.7* | 2.5 | 5.4
CC(=O)c1ccc2c(c1)Cc1cc(C(C)=O)ccc1-2 | -4.6 | 1.0 | -9.2 | 14.1* | -0.6 | 7.6
COc1ccc(Cl)cc1NC(=O)CCc1nnc2ccc(N3CCN(C)CC3)nn12 | 0.2 | 0.6 | -7.0 | -0.8 | / | /
Cc1cc(C)c(CN2CCN(CCCn3cnc(C(=O)Nc4ccc(C)c(C)c4)n3)CC2)c(C)c1 | 0.8 | 1.1 | -1.2 | 15.5* | 23.8* | 9.6
O=C(COC(=O)c1ccccc1)Nc1ccccc1N1CCOCC1 | 2.4 | 1.8 | -5.4 | -0.4 | / | /
CCCCOc1ccc(/C=N/NC(=S)Nc2cccc(C)c2C)cc1 | 11.6 | 0.5 | -2.0 | 1.3 | / | /
CCOc1cc(C(=O)N(C)c2ccccc2)cc(OCC)c1OCC | 6.0 | 0.7 | -0.6 | -1.8 | / | /
CC(=O)Nc1cc(-c2ccc(N(C)C)cc2)cn2c(-c3ccc(F)cc3)cnc12 | -8.0 | 1.2 | -6.7 | 122.6* | 69.7* | 3.3
Cc1cc(C(=O)N/N=C/c2ccc[nH]2)no1 | 1.3 | 4.5 | -9.0 | -1.9 | / | /
CCOC(=O)c1cn(CC)c2cc3c(cc2c1=O)OCO3 | -1.3 | 0.4 | -1.6 | -2.1 | / | /
NC1=C(c2ccc([N+](=O)[O-])cc2)C(=O)CO1 | -3.7 | 4.0 | -6.7 | -1.6 | / | /
COc1ccc(OC)c2sc(NC(=O)CCSc3ccccc3)nc12 | -0.2 | -1.1 | -4.8 | 11.0* | 2.0 | 8.2
COc1ccc(-c2ccc3c(c2)S(=O)(=O)c2cccc(C(=O)NCc4cc(C)oc4C(F)(F)F)c2C3=O)cc1OC | 12.1 | / | -3.0 | 12.0* | 27.2* | 11.8
CC(NCc1ccc(OCc2ccc(Cl)cc2)cc1)C(O)c1ccccc1 (stereo not drawn) | 9.4 | 0.7 | -2.1 | 15.8* | 25.7* | 11.9
N#Cc1c(SCC(=O)O)nc(N2CCOCC2)c2c1CCCC2 | 5.8 | 1.9 | -5.5 | -1.7 | / | /
Cc1ccc2c(Cl)cc(Cl)c(OCC(=O)NC(=O)NCc3ccco3)c2n1 | 11.8 | -0.3 | -2.0 | 10.8* | 2.4 | 2.6
